Data published in ChEMBL document CHEMBL1157014, “Synthesis, characterization and biological evaluation of some thiourea derivatives bearing benzothiazole moiety as potential antimicrobial and anticancer agents” (Eur J Med Chem, 2010).
pIC50: −log10 of the molar value. Converted amounts (≈) assume the structure as drawn.

Experiments:
Escherichia coli = test: microbe, parasite or virus in culture; conditions: ATCC 25922, 24 h
Nakaseomyces glabratus = test: Antifungal activity against Candida glabrata ATCC 32554 after 48 hrs by browth microdilution assay; type: functional; conditions: ATCC 32554, 48 h
In short: (§1)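 Yeast colonies suspended in 0.9% saline and adjusted to McFarland 0.5, then tested by CLSI broth microdilution. Compounds in DMSO, diluted with distilled water to 3.125–100 µg/ml, with DMSO as negative control and nystatin as reference. Incubation at 37 °C, read after 48 h. MIC is the lowest concentration with no visible growth.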

Pichia kudriavzevii = test: Antifungal activity against Candida krusei ATCC 6268 after 48 hrs by browth microdilution assay; type: functional; conditions: ATCC 6268, 48 h
In short: as §1

Candida albicans = test: Antifungal activity against Candida albicans ATCC 90028 after 48 hrs by browth microdilution assay; type: functional; conditions: ATCC 90028, 48 h
In short: as §1

HeLa = test: Cytotoxicity against human HeLa after 24 hrs by MTT assay; type: functional, cell-based
In short: (§2)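 Cells grown in MEM with 10% FBS and 1% glutamine at 5% CO2, seeded at 1.0×10^4 cells. Exposed to compounds at 1–100 µM in medium containing 0.1% DMSO for 24 h at 37 °C. MTT (1 mg/ml) added for 5 h at 37 °C, then DMSO added and absorbance read at 540 nm. Run in triplicate; IC50 determined.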

Enterobacter cloacae = test: Antibacterial activity against Enterobacter cloacae ATCC 13047 after 24 hrs by browth microdilution assay; type: functional; conditions: ATCC 13047, 24 h
In short: (§3)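 Broth microdilution per CLSI. Colonies suspended in 0.9% saline and adjusted to McFarland 0.5. Compounds dissolved in DMSO, diluted with distilled water to 100, 50, 25, 12.5, 6.25 and 3.125 µg/ml, with DMSO as negative control. Gentamycin (Gram-negative) and amikacin (Gram-positive) served as reference drugs. Incubation at 37 °C for 24 h. MIC taken as the lowest concentration preventing visible growth.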

Candida tropicalis = test: Antifungal activity against Candida tropicalis ATCC 20336 after 48 hrs by browth microdilution assay; type: functional; conditions: ATCC 20336, 48 h
In short: as §1

Pseudomonas aeruginosa = test: Antibacterial activity against Pseudomonas aeruginosa ATCC 27853 after 24 hrs by browth microdilution assay; type: functional; conditions: ATCC 27853, 24 h
In short: as §3

MCF7 [1] = test: Cytotoxicity against human MCF7 after 24 hrs by MTT assay; type: functional, cell-based; conditions: MCF7, 24 h
In short: as §2

Proteus vulgaris = test: Antibacterial activity against Proteus vulgaris ATCC 13315 after 24 hrs by browth microdilution assay; type: functional; conditions: ATCC 13315, 24 h
In short: as §3

Staphylococcus aureus = test: Antibacterial activity against Staphylococcus aureus ATCC 29213 after 24 hrs by browth microdilution assay; type: functional; conditions: ATCC 29213, 24 h
In short: as §3

[2] = system: Staphylococcus epidermidis; test: Antibacterial activity against Staphylococcus epidermidis ATCC 12228 after 24 hrs by browth microdilution assay; type: functional; conditions: ATCC 12228, 24 h
In short: as §3

Enterococcus faecalis = test: Antibacterial activity against Enterococcus faecalis ATCC 29212 after 24 hrs by browth microdilution assay; type: functional; conditions: ATCC 29212, 24 h
In short: as §3

[3] = system: Staphylococcus aureus (ATCC 25923); test: Antibacterial activity against Staphylococcus aureus ATCC 25923 after 24 hrs by browth microdilution assay; conditions: ATCC 25923, 24 h
MCF7 [4] = test: Cytotoxicity against human MCF7 after 72 hrs by MTT assay; type: functional, cell-based; conditions: MCF7, 72 h
In short: (§4)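 MCF-7 cells in MEM with 10% FBS at 5% CO2 were exposed to compounds (1–100 µM, 0.1% DMSO vehicle) for 48 or 72 h before MTT read-out. IC50 values came from the MTT assay.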

MCF7 [5] = test: Cytotoxicity against human MCF7 after 48 hrs by MTT assay; type: functional, cell-based; conditions: MCF7, 48 h
In short: as §4

Compound | MIC (Escherichia coli) | MIC (Nakaseomyces glabratus) | MIC (Pichia kudriavzevii) | MIC (Candida albicans) | pIC50 (HeLa) | MIC (Enterobacter cloacae) | MIC (Candida tropicalis) | MIC (Pseudomonas aeruginosa) | pIC50 (MCF7 [1]) | MIC (Proteus vulgaris) | MIC (Staphylococcus aureus) | MIC [2] | MIC (Enterococcus faecalis) | MIC [3] | pIC50 (MCF7 [4]) | pIC50 (MCF7 [5])
Nc1ccc2sc(NC(=S)NC(=O)c3cccs3)nc2c1 | 20 µg/mL (≈ 59.8 µM) | 20 µg/mL (≈ 59.8 µM) | 25 µg/mL (≈ 74.7 µM) | 25 µg/mL (≈ 74.7 µM) | 4.25 | 50 µg/mL (≈ 149 µM) | 25 µg/mL (≈ 74.7 µM) | 50 µg/mL (≈ 149 µM) | 4.55 | 25 µg/mL (≈ 74.7 µM) | – | – | – | – | – | –
CCCC(=O)NC(=S)Nc1nc2cc([N+](=O)[O-])ccc2s1 | – | 25 µg/mL (≈ 77.1 µM) | 25 µg/mL (≈ 77.1 µM) | 20 µg/mL (≈ 61.7 µM) | – | 20 µg/mL (≈ 61.7 µM) | 50 µg/mL (≈ 154 µM) | 20 µg/mL (≈ 61.7 µM) | < 4.00 | 20 µg/mL (≈ 61.7 µM) | 50 µg/mL (≈ 154 µM) | 50 µg/mL (≈ 154 µM) | 50 µg/mL (≈ 154 µM) | – | – | –
O=C(NC(=S)Nc1nc2cc([N+](=O)[O-])ccc2s1)c1cccs1 | 15 µg/mL (≈ 41.2 µM) | 10 µg/mL (≈ 27.4 µM) | 20 µg/mL (≈ 54.9 µM) | 15 µg/mL (≈ 41.2 µM) | 4.14 | 15 µg/mL (≈ 41.2 µM) | 15 µg/mL (≈ 41.2 µM) | 20 µg/mL (≈ 54.9 µM) | 4.45 | 20 µg/mL (≈ 54.9 µM) | 25 µg/mL (≈ 68.6 µM) | 10 µg/mL (≈ 27.4 µM) | 15 µg/mL (≈ 41.2 µM) | 25 µg/mL (≈ 68.6 µM) | – | –
CCCC(=O)NC(=S)Nc1nc2cc(N)ccc2s1 | – | 50 µg/mL (≈ 170 µM) | 50 µg/mL (≈ 170 µM) | 20 µg/mL (≈ 67.9 µM) | – | – | 50 µg/mL (≈ 170 µM) | – | 4.35 | – | 50 µg/mL (≈ 170 µM) | 50 µg/mL (≈ 170 µM) | 50 µg/mL (≈ 170 µM) | – | – | –
NCC[C@H](O)C(=O)N[C@@H]1C[C@H](N)[C@@H](O[C@H]2O[C@H](CN)[C@@H](O)[C@H](O)[C@H]2O)[C@H](O)[C@H]1O[C@H]1O[C@H](CO)[C@@H](O)[C@H](N)[C@H]1O [AMIKACIN] | – | – | – | – | – | – | – | – | – | – | 2 µg/mL (≈ 3.42 µM) | 0.5 µg/mL (≈ 0.854 µM) | 4 µg/mL (≈ 6.83 µM) | 2 µg/mL (≈ 3.42 µM) | – | –
O=C(NC(=S)Nc1nc2ccccc2s1)c1ccccc1 | – | 25 µg/mL (≈ 79.8 µM) | 50 µg/mL (≈ 160 µM) | 50 µg/mL (≈ 160 µM) | 4.24 | – | 50 µg/mL (≈ 160 µM) | – | 4.43 | – | – | – | – | – | – | –
O=C(NC(=S)Nc1nc2ccccc2s1)N1CCOCC1 | 25 µg/mL (≈ 77.5 µM) | 25 µg/mL (≈ 77.5 µM) | 25 µg/mL (≈ 77.5 µM) | 25 µg/mL (≈ 77.5 µM) | 4.29 | 25 µg/mL (≈ 77.5 µM) | 25 µg/mL (≈ 77.5 µM) | 50 µg/mL (≈ 155 µM) | 4.53 | 25 µg/mL (≈ 77.5 µM) | 50 µg/mL (≈ 155 µM) | 25 µg/mL (≈ 77.5 µM) | 50 µg/mL (≈ 155 µM) | 50 µg/mL (≈ 155 µM) | – | –
O=C(NC(=S)Nc1nc2ccccc2s1)c1cccs1 | 25 µg/mL (≈ 78.3 µM) | 25 µg/mL (≈ 78.3 µM) | 25 µg/mL (≈ 78.3 µM) | 50 µg/mL (≈ 157 µM) | 4.17 | 50 µg/mL (≈ 157 µM) | 50 µg/mL (≈ 157 µM) | 50 µg/mL (≈ 157 µM) | 4.49 | 50 µg/mL (≈ 157 µM) | 50 µg/mL (≈ 157 µM) | 50 µg/mL (≈ 157 µM) | 50 µg/mL (≈ 157 µM) | 50 µg/mL (≈ 157 µM) | – | –
O=C(NC(=S)Nc1nc2cc(Br)ccc2s1)c1cccs1 | 25 µg/mL (≈ 62.8 µM) | – | – | – | 4.33 | 50 µg/mL (≈ 126 µM) | – | 25 µg/mL (≈ 62.8 µM) | 4.62 | 50 µg/mL (≈ 126 µM) | – | – | – | – | 4.92 | 4.81
O=C(NC(=S)Nc1nc2cc(Br)ccc2s1)c1ccccc1 | – | 25 µg/mL (≈ 63.7 µM) | 50 µg/mL (≈ 127 µM) | 25 µg/mL (≈ 63.7 µM) | 4.19 | – | 50 µg/mL (≈ 127 µM) | – | 4.49 | – | 50 µg/mL (≈ 127 µM) | 50 µg/mL (≈ 127 µM) | 50 µg/mL (≈ 127 µM) | 50 µg/mL (≈ 127 µM) | – | –
O=C(NC(=S)Nc1nc2cc([N+](=O)[O-])ccc2s1)N1CCOCC1 | 15 µg/mL (≈ 40.8 µM) | 5 µg/mL (≈ 13.6 µM) | 20 µg/mL (≈ 54.4 µM) | 15 µg/mL (≈ 40.8 µM) | 4.26 | 15 µg/mL (≈ 40.8 µM) | 5 µg/mL (≈ 13.6 µM) | 25 µg/mL (≈ 68 µM) | 4.51 | 20 µg/mL (≈ 54.4 µM) | 25 µg/mL (≈ 68 µM) | 10 µg/mL (≈ 27.2 µM) | 10 µg/mL (≈ 27.2 µM) | 20 µg/mL (≈ 54.4 µM) | – | –
